# Source: ChEMBL document CHEMBL1158458, “Virtual screening approach for the identification of new Rac1 inhibitors” (J Med Chem, 2009)
# pIC50: −log10 of the molar value. Active and inactive are the calls of the source. No cut-off for these calls is given here.
# Assays:
# [1] = target: Ras-related C3 botulinum toxin substrate 1 (Homo sapiens, UniProt P63000); test: Inhibition of PDGF-BB-stimulated Rac1 activity in human aortic smooth muscle cells assessed as reduction of Rac1GTP level after 4 hrs by G-LISA
# [2] = target: Cell division control protein 42 homolog (Homo sapiens) (UniProt P60953); test: Inhibition of Cdc42
# [3] = target: Cell division control protein 42 homolog (Homo sapiens) (UniProt P60953); test: Inhibition of PDGF-BB-stimulated Cdc42 activity in human aortic smooth muscle cells assessed as reduction in ratio of Cdc42GTP/Cdc42 levels at 25 uM after 4 hrs by pull-down assay
# In short: (§1)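 Cultured human aortic SMCs exposed to compound at 25 μM for 4 h, then stimulated with PDGF-BB (final 10 ng/mL) for 2 min. Active GTPase (Cdc42-GTP for line 2, RhoA-GTP for line 3) isolated by pull-down and expressed as the GTP-bound/total protein ratio. The Rac1 pull-down was run under the same conditions.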
# [4] = target: Transforming protein RhoA (Homo sapiens) (UniProt P61586); test: Inhibition of PDGF-BB-stimulated RhoA activity in human aortic smooth muscle cells assessed as reduction in ratio of RhoAGTP/RhoA levels at 25 uM after 4 hrs by pull-down assay; in short: as §1
# [5] = target: Ras-related C3 botulinum toxin substrate 1 (Mus musculus) (UniProt P63001); test: Inhibition of PDGF-BB-stimulated Rac1-mediated cellular events in mouse 3T3 cells assessed as induction of membrane lamillipodia at 25 uM after 48 hrs by fluorescent microscopy; type: cell-based; settings: NIH3T3
# In short: (§2)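 Serum-starved 3T3 cells were treated with compound at 25 μM and stimulated with PDGF-BB. Lamellipodia and membrane ruffle formation at the cell edges were then scored, together with cytoskeletal rearrangement.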
# [6] = target: Ras-related C3 botulinum toxin substrate 1 (Mus musculus) (UniProt P63001); test: Inhibition of PDGF-BB-stimulated Rac1-mediated cellular events in mouse 3T3 cells assessed as induction of membrane ruffling formation at 25 uM after 48 hrs by fluorescent microscopy; type: cell-based; settings: NIH3T3; in short: as §2
# Transforming protein RhoA (Homo sapiens), sequence (P61586 whole entry): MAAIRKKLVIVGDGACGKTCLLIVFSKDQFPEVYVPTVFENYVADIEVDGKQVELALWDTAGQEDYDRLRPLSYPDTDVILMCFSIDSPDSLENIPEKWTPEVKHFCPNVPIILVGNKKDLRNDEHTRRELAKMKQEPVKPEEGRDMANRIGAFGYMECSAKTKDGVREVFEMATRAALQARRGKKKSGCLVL
# Cell division control protein 42 homolog (Homo sapiens), sequence (P60953 whole entry, looked up): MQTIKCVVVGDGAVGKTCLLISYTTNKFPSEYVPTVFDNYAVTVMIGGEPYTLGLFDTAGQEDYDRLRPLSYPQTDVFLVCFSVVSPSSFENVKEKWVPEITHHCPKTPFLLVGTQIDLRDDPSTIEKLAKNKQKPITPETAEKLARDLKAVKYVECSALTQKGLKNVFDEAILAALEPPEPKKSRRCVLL
smiles,measurement,setting,value
COc1cc2c(C#N)c(N3CCN(c4ccccc4OC)CC3)nc(N)c2c(N)n1,pIC50,[1],4.34
same,Activity,[2],Active
same,Percent reduction in Cdc42-GTP/total Cdc42 ratio,[3],< 25%
same,Activity,[4],inactive
CC(OC(=O)c1ccc2ccccc2c1O)C(=O)Nc1ccc(N2CCOCC2)cc1 (stereo not given),Activity,[2],Active
same,Percent reduction in Cdc42-GTP/total Cdc42 ratio,[3],< 25%
same,Activity,[4],inactive
O=C(CNc1ccc(F)c([N+](=O)[O-])c1)Nc1ccc(N2CCOCC2)cc1,Activity,[2],Active
same,Percent reduction in Cdc42-GTP/total Cdc42 ratio,[3],< 25%
same,Activity,[4],inactive
COc1ccc(NC(=O)c2n[nH]c3ccccc23)cc1S(=O)(=O)N1CCCCC1,Activity,[2],Active
same,Percent reduction in Cdc42-GTP/total Cdc42 ratio,[3],< 25%
same,Activity,[4],inactive
same,Activity,[5],Active
same,Activity,[6],Active
